Activity calls are given as the source filed them. The rule behind the calls is not given here.
Legend:
[1] = test system: Geobacillus stearothermophilus; experiment: Antibacterial activity against Bacillus stearothermophilus NCA 1518 at 75 ug/disk after 24 hrs by disk diffusion assay; assay type: functional; conditions: read-out: Diameter of inhibition zone
Method in brief: (§1)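 Sterile 6 mm filter-paper disc bearing sample set in the centre of a Petri dish of 15 ml plate count agar. Overlaid with 3 ml soft nutrient agar (nutrient broth + 0.7% agar) seeded with 1% of a 16–18 h culture of the test strain. Read-out is the diameter of the growth-free zone around the disc.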

Staphylococcus aureus [2] = experiment: Antibacterial activity against Staphylococcus aureus T-AQ 49/YF29 at 10 ug/disk after 24 hrs by disk diffusion assay; assay type: functional; conditions: read-out: Diameter of inhibition zone; method in brief: as §1
Staphylococcus aureus [3] = experiment: Antibacterial activity against Staphylococcus aureus T-AQ 49/YF29 at 75 ug/disk after 24 hrs by disk diffusion assay; assay type: functional; conditions: read-out: Diameter of inhibition zone; method in brief: as §1
Bacillus subtilis [4] = experiment: Antibacterial activity against Bacillus subtilis NCIB 3610 at 10 ug/disk after 24 hrs by disk diffusion assay; assay type: functional; conditions: read-out: Diameter of inhibition zone; method in brief: as §1
Staphylococcus aureus [5] = experiment: Antibacterial activity against Staphylococcus aureus T-AQ 49/YF29 at 100 ug/disk after 24 hrs by disk diffusion assay; assay type: functional; conditions: read-out: Diameter of inhibition zone; method in brief: as §1
[6] = test system: Geobacillus stearothermophilus; experiment: Antibacterial activity against Bacillus stearothermophilus NCA 1518 at 500 ug/disk after 24 hrs by disk diffusion assay; assay type: functional; conditions: read-out: Diameter of inhibition zone; method in brief: as §1
Pseudomonas aeruginosa = experiment: Antibacterial activity against Pseudomonas aeruginosa ATCC 10145 at 1 mg/disk after 24 hrs by disk diffusion assay; assay type: functional, organism-based; method in brief: as §1
Bacillus cereus [7] = experiment: Antibacterial activity against Bacillus cereus NCIB 3329 at 1000 ug/disk after 24 hrs by disk diffusion assay; assay type: functional; conditions: read-out: Diameter of inhibition zone; method in brief: as §1
Bacillus cereus [8] = experiment: Bactericidal activity against Bacillus cereus NCIB 3329 at 50 ug/ml by liquid culture assay; assay type: functional, organism-based
Method in brief: (§2)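 Wells hold brain heart infusion (200 µl) plus 50 µl inoculum at 10³–10⁵ cfu/ml, with dicranin added as the sodium salt in water (10–200 μg/ml tested). Cultures are incubated at the strain's optimal growth temperature. Duplicate 100 µl samples are taken at 0, 2, 4, 6, 8 and 24 h, diluted in tryptone salt to 10–500 bacteria/plate, plated on plate count agar, and colonies counted after 24 h.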

[9] = test system: Geobacillus stearothermophilus; experiment: Bactericidal activity against Bacillus stearothermophilus NCA 1518 at 50 to 150 ug/ml upto 4 hrs by liquid culture assay; assay type: functional, organism-based; method in brief: as §2
Staphylococcus aureus [10] = experiment: Antibacterial activity against Staphylococcus aureus T-AQ 49/YF29 at 125 ug/disk after 24 hrs by disk diffusion assay; assay type: functional; conditions: read-out: Diameter of inhibition zone; method in brief: as §1
Salmonella typhimurium = experiment: Antibacterial activity against Salmonella Typhimurium NCIB 10248 at 1 mg/disk after 24 hrs by disk diffusion assay; assay type: functional, organism-based; conditions: Salmonella enterica subsp. enterica serovar Typhimurium; method in brief: as §1
Staphylococcus aureus [11] = experiment: Antibacterial activity against Staphylococcus aureus T-AQ 49/YF29 at 1000 ug/disk after 24 hrs by disk diffusion assay; assay type: functional; conditions: read-out: Diameter of inhibition zone; method in brief: as §1
[12] = test system: Geobacillus stearothermophilus; experiment: Antibacterial activity against Bacillus stearothermophilus NCA 1518 at 100 ug/disk after 24 hrs by disk diffusion assay; assay type: functional; conditions: read-out: Diameter of inhibition zone; method in brief: as §1
Bacillus subtilis [13] = experiment: Antibacterial activity against Bacillus subtilis NCIB 3610 at 1000 ug/disk after 24 hrs by disk diffusion assay; assay type: functional; conditions: read-out: Diameter of inhibition zone; method in brief: as §1
Bacillus cereus [14] = experiment: Antibacterial activity against Bacillus cereus NCIB 3329 at 100 ug/disk after 24 hrs by disk diffusion assay; assay type: functional; conditions: read-out: Diameter of inhibition zone; method in brief: as §1
Bacillus subtilis [15] = experiment: Antibacterial activity against Bacillus subtilis NCIB 3610 at 75 ug/disk after 24 hrs by disk diffusion assay; assay type: functional; conditions: read-out: Diameter of inhibition zone; method in brief: as §1
Bacillus cereus [16] = experiment: Bactericidal activity against Bacillus cereus NCIB 3329 at 100 ug/ml upto 4 hrs by liquid culture assay; assay type: functional, organism-based; method in brief: as §2
[17] = test system: Geobacillus stearothermophilus; experiment: Antibacterial activity against Bacillus stearothermophilus NCA 1518 at 10 ug/disk after 24 hrs by disk diffusion assay; assay type: functional; conditions: read-out: Diameter of inhibition zone; method in brief: as §1
Staphylococcus aureus [18] = experiment: Antibacterial activity against Staphylococcus aureus T-AQ 49/YF29 at 50 ug/disk after 24 hrs by disk diffusion assay; assay type: functional; conditions: read-out: Diameter of inhibition zone; method in brief: as §1
Bacillus subtilis [19] = experiment: Antibacterial activity against Bacillus subtilis NCIB 3610 at 25 ug/disk after 24 hrs by disk diffusion assay; assay type: functional; conditions: read-out: Diameter of inhibition zone; method in brief: as §1
Enterococcus faecalis = experiment: Antibacterial activity against Streptococcus faecalis NCIB 775 at 10 ug/disk after 24 hrs by disk diffusion assay; assay type: functional; conditions: read-out: Diameter of inhibition zone; method in brief: as §1
[20] = test system: Geobacillus stearothermophilus; experiment: Antibacterial activity against Bacillus stearothermophilus NCA 1518 at 250 ug/disk after 24 hrs by disk diffusion assay; assay type: functional; conditions: read-out: Diameter of inhibition zone; method in brief: as §1
[21] = test system: Geobacillus stearothermophilus; experiment: Antibacterial activity against Bacillus stearothermophilus NCA 1518 after 24 hrs by disk diffusion assay; assay type: functional, organism-based; method in brief: as §1
Bacillus cereus [22] = experiment: Antibacterial activity against Bacillus cereus NCIB 3329 at 25 ug/disk after 24 hrs by disk diffusion assay; assay type: functional; conditions: read-out: Diameter of inhibition zone; method in brief: as §1
Bacillus cereus [23] = experiment: Bactericidal activity against Bacillus cereus NCIB 3329 at 150 ug/ml by liquid culture assay; assay type: functional, organism-based; method in brief: as §2

Compound `CC/C=C\C/C=C\C/C=C\CC#CCCCCC(=O)O` [DICRANIN] has a zone of inhibition at 75 µg/disc [1] of 14 mm, a zone of inhibition at 10 µg/disc (Staphylococcus aureus [2]) of 0 mm and a zone of inhibition at 75 µg/disc (Staphylococcus aureus [3]) of 12 mm. For the same compound, the zone of inhibition at 10 µg/disc (Bacillus subtilis [4]) was 0 mm, the zone of inhibition at 100 µg/disc (Staphylococcus aureus [5]) was 16 mm and the zone of inhibition at 500 µg/disc [6] was 32 mm. For the same compound, the Activity (Pseudomonas aeruginosa) was “inactive”, the zone of inhibition at 1000 µg/disc (Bacillus cereus [7]) was 25 mm and the Activity (Bacillus cereus [8]) was “Active”. The Activity [9] was “Active”, the zone of inhibition at 125 µg/disc (Staphylococcus aureus [10]) was 17 mm and the Activity (Salmonella typhimurium) was “inactive”. It also gave a zone of inhibition at 1000 µg/disc (Staphylococcus aureus [11]) of 23 mm, a zone of inhibition at 100 µg/disc [12] of 16 mm and a zone of inhibition at 1000 µg/disc (Bacillus subtilis [13]) of 20 mm. The zone of inhibition at 100 µg/disc (Bacillus cereus [14]) was 15 mm, the zone of inhibition at 75 µg/disc (Bacillus subtilis [15]) was 13 mm and the Activity (Bacillus cereus [16]) was “Active”. For the same compound, the zone of inhibition at 10 µg/disc [17] was 0 mm, the zone of inhibition at 50 µg/disc (Staphylococcus aureus [18]) was 11 mm and the zone of inhibition at 25 µg/disc (Bacillus subtilis [19]) was 8 mm. For the same compound, the zone of inhibition at 10 µg/disc (Enterococcus faecalis) was 6 mm, the zone of inhibition at 250 µg/disc [20] was 26 mm and the Activity [21] was “Active”. The zone of inhibition at 25 µg/disc (Bacillus cereus [22]) was 9 mm and the Activity (Bacillus cereus [23]) was “Active”.
